Data published in ChEMBL document CHEMBL1147924, “One pot synthesis of pyrimidine and bispyrimidine derivatives and their evaluation for anti-inflammatory and analgesic activities” (2007).

system: Mus musculus; experiment: Analgesic activity against phenylquinone-induced in Swiss mouse assessed as effect on writhings at 50 mg/kg, po after 20 mins; assay type: functional
In short: (§1)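 Female Swiss mice (15–20 g) screened the day before by intraperitoneal 0.2 cm³ of 0.02% aqueous phenylquinone, with writhes counted over 20 min. Mice with more than 10 writhes were used next day in groups of five. They were given the oral dose (25, 50 or 100 mg/kg) 15 min before the phenylquinone challenge, and writhing was recorded.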

Question: `CC1=CC(C)(C)NC(=S)N1CCCn1ccnc1` was tested. Which Activity did it give?
Answer: The Activity was 40%.

Question: Which Activity does the source give for `CC1CC(O)N(CCCN2CCN(CCCN3C(=S)NC(C)CC3O)CC2)C(=S)N1` (stereo not given) here?
Answer: Its Activity is 40%.

Question: How did the Activity turn out when `CC1(C)CC(C)(O)N(CCCN2CCN(CCCN3C(=S)NC(C)(C)CC3(C)O)CC2)C(=S)N1` (stereo not given) was run?
Answer: Its Activity is 10%.

Question: How did the Activity turn out when `CC1=CC(C)(C)NC(=S)N1c1ccccc1C#N` was run?
Answer: The Activity was 0%.

Question: For `CC1=CC(C)(C)NC(=S)N1CCCC1OCC2(CO1)COC(CCCN1C(=S)NC(C)(C)C=C1C)OC2` (stereo not given), which Activity is on record?
Answer: Its Activity is 25%.

Question: How did the Activity turn out when `CC1(C)CC(C)(O)N(Cc2ccco2)C(=S)N1` (stereo not given) was run?
Answer: The Activity was 15%.

Question: For `CC(C)Cc1ccc(C(C)C(=O)O)cc1` (stereo not given) [IBUPROFEN], which Activity is on record?
Answer: Its Activity is 50%.

Question: For `CC1(C)CC(C)(O)N(CCCn2ccnc2)C(=S)N1` (stereo not given), which Activity is on record?
Answer: The Activity was 25%.

Question: Which Activity does the source give for `CC1=CC(C)(C)NC(=S)N1Cc1ccco1` here?
Answer: The Activity was 8.5%.

Question: `CC1CC(O)N(CCCN2CCCC2=O)C(=S)N1` (stereo not given) was tested. Which Activity did it give?
Answer: The Activity was 50%.

Question: For `CC1(C)CC(C)(O)N(CCc2c[nH]cn2)C(=S)N1` (stereo not given), which Activity is on record?
Answer: The Activity was 25%.

system: Mus musculus; experiment: Analgesic activity against phenylquinone-induced in Swiss mouse assessed as effect on writhings at 25 mg/kg, po after 20 mins; assay type: functional; in short: as §1

Question: With `CC1(C)CC(C)(O)N(CCc2c[nH]cn2)C(=S)N1` (stereo not given) as the compound, how does the Activity read?
Answer: The Activity was 12.5%.

system: Mus musculus; experiment: Analgesic activity against phenylquinone-induced in Swiss mouse assessed as effect on writhings at 75 mg/kg, po after 20 mins; assay type: functional

Question: With `CC1(C)CC(C)(O)N(CCc2c[nH]cn2)C(=S)N1` (stereo not given) as the compound, how does the Activity read?
Answer: Its Activity is 50%.

system: Mus musculus; experiment: Analgesic activity against phenylquinone-induced in Swiss mouse assessed as effect on writhings at 100 mg/kg, po after 20 mins; assay type: functional; in short: as §1

Question: Which Activity does the source give for `CC1=CC(C)(C)NC(=S)N1c1ccccc1C#N` here?
Answer: The Activity was 25%.

Question: How did the Activity turn out when `CC1=CC(C)(C)NC(=S)N1CCCC1OCC2(CO1)COC(CCCN1C(=S)NC(C)(C)C=C1C)OC2` (stereo not given) was run?
Answer: The Activity was 75%.

Question: For `CC1(C)CC(C)(O)N(CCCN2CCCC2=O)C(=S)N1` (stereo not given), which Activity is on record?
Answer: The Activity was 34%.

Question: For `CC(C)Cc1ccc(C(C)C(=O)O)cc1` (stereo not given) [IBUPROFEN], which Activity is on record?
Answer: The Activity was 75%.

Question: For `CC1(C)CC(C)(O)N(CCCn2ccnc2)C(=S)N1` (stereo not given), which Activity is on record?
Answer: Its Activity is 50%.

Question: With `CC1=CC(C)(C)NC(=S)N1c1n[nH]c(N2C(=S)NC(C)(C)C=C2C)n1` as the compound, how does the Activity read?
Answer: Its Activity is 0%.

Question: For `CC1(C)CC(C)(O)N(CCc2c[nH]cn2)C(=S)N1` (stereo not given), which Activity is on record?
Answer: Its Activity is 100%.

Question: For `CC1CC(O)N(CCCC2OCC3(CO2)COC(CCCN2C(=S)NC(C)CC2O)OC3)C(=S)N1` (stereo not given), which Activity is on record?
Answer: The Activity was 0%.

system: Rattus norvegicus; experiment: Antiinflammatory activity against carrageenan-induced paw oedema in Albino rat at 50 mg/kg, po after 3 hrs; assay type: functional
In short: (§2)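 Oral dosing. Paw volume was read by plethysmometer immediately after and 3 h after the irritant injection, and the volume difference was taken as oedema. Percent inhibition of oedema was calculated for treated groups against the control group, with a standard-drug group included.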

Question: `CC1=CC(C)(C)NC(=S)N1CCCn1ccnc1` was tested. Which Activity did it give?
Answer: Its Activity is 32.5%.

Question: How did the Activity turn out when `CC1CC(O)N(CCCN2CCN(CCCN3C(=S)NC(C)CC3O)CC2)C(=S)N1` (stereo not given) was run?
Answer: Its Activity is 38.6%.

Question: How did the Activity turn out when `CC1(C)CC(C)(O)N(CCCN2CCN(CCCN3C(=S)NC(C)(C)CC3(C)O)CC2)C(=S)N1` (stereo not given) was run?
Answer: Its Activity is 31.6%.

Question: For `CC1(C)CC(C)(O)N(Cc2ccco2)C(=S)N1` (stereo not given), which Activity is on record?
Answer: The Activity was 10.3%.

Question: With `CC1=CC(C)(C)NC(=S)N1Cc1ccco1` as the compound, how does the Activity read?
Answer: The Activity was 15.1%.

Question: For `CC1CC(O)N(CCCN2CCCC2=O)C(=S)N1` (stereo not given), which Activity is on record?
Answer: Its Activity is 36.3%.

system: Rattus norvegicus; experiment: Antiinflammatory activity against carrageenan-induced paw oedema in Albino rat at 100 mg/kg, po after 3 hrs; assay type: functional; in short: as §2

Question: Which Activity does the source give for `CC1=CC(C)(C)NC(=S)N1c1ccccc1C#N` here?
Answer: Its Activity is 0%.

Question: `CC1=CC(C)(C)NC(=S)N1CCCC1OCC2(CO1)COC(CCCN1C(=S)NC(C)(C)C=C1C)OC2` (stereo not given) was tested. Which Activity did it give?
Answer: The Activity was 31.8%.

Question: Which Activity does the source give for `CC1(C)CC(C)(O)N(CCCN2CCCC2=O)C(=S)N1` (stereo not given) here?
Answer: Its Activity is 40.3%.

Question: For `CC(C)Cc1ccc(C(C)C(=O)O)cc1` (stereo not given) [IBUPROFEN], which Activity is on record?
Answer: Its Activity is 66.8%.

Question: `CC1(C)CC(C)(O)N(CCCn2ccnc2)C(=S)N1` (stereo not given) was tested. Which Activity did it give?
Answer: The Activity was 35%.

Question: `CC1=CC(C)(C)NC(=S)N1c1n[nH]c(N2C(=S)NC(C)(C)C=C2C)n1` was tested. Which Activity did it give?
Answer: Its Activity is 0%.

Question: `CC1(C)CC(C)(O)N(CCc2c[nH]cn2)C(=S)N1` (stereo not given) was tested. Which Activity did it give?
Answer: Its Activity is 65%.

Question: With `CC1CC(O)N(CCCC2OCC3(CO2)COC(CCCN2C(=S)NC(C)CC2O)OC3)C(=S)N1` (stereo not given) as the compound, how does the Activity read?
Answer: The Activity was 0%.
